# Published values of several laboratories.
# Each line is one published result; the experiments were not run side by side.
# Target: Macrophage-stimulating protein receptor (MST1R, Homo sapiens, UniProt Q04912)
SMILES,read-out,mode,method,concentration,endpoint,result
CCCS(=O)(=O)Nc1ccc(F)c(C(=O)c2c[nH]c3ncc(-c4ccc(Cl)cc4)cc23)c1F,enzyme activity,inhibitor,,1 µM,inhibition,< 10%
Cc1cc(-n2nc(Cc3cc(F)cc(C(F)(F)F)c3)nc2C)ccc1C(N)=O,cell-free assay,,competition with immobilised ligand,1 µM,remaining binding,100%
COc1cc(Cl)c(C(=O)N[C@@H](CN[C@H]2CC[C@@H](N)CC2)Cc2ccc(C#N)cc2)cc1-c1ccc(CN[C@H](C)c2ccc(C)cc2)o1,enzyme activity,inhibitor,,1 µM,remaining activity,92%
CC/C(=N\NC(=O)NCc1cccc(O)c1)c1ccc(O)c(C)c1O,enzyme activity,inhibitor,,0.1 µM,inhibition,-1.5%
CC(C)(C)c1nc2c(s1)c1nc(N)ncc1c1ccc(NS(=O)(=O)c3c(F)cccc3F)c(F)c12,enzyme activity,inhibitor,radiometric,1 µM,remaining activity,116%
CC(C)(O)[C@H]1CC[C@H](Nc2ccc3ncc(-c4cccc(C(F)(F)F)c4)n3n2)CC1,enzyme activity,inhibitor,,1 µM,remaining activity,101%
Cc1ccc(C(=O)NCc2ccsc2)cc1C#Cc1cn(C(C)C)c2ncnc(N)c12,enzyme activity,inhibitor,,1 µM,activity vs control,80%
CC1=C(C#N)[C@@H](c2ccc3[nH]nc(C)c3c2)C(C#N)=C(c2ccc(Cl)cc2)N1,cell-free assay,,competition with immobilised ligand,1 µM,remaining binding,70.2%
Cc1cc(NC(=O)c2cccc3cc(-c4cccc5[nH]nc(N)c45)ccc23)ccc1F,enzyme activity,inhibitor,,0.1 µM,activity vs control,110%
Cc1[nH]c(/C=C2\C(=O)Nc3ccc(F)cc32)c(C)c1C(=O)N[C@H]1CCN(C(=O)N(C)C)C1,enzyme activity,inhibitor,,0.1 µM,remaining activity,93%
COc1cc2ncnc(Nc3ccc(Oc4ccccc4)c(C)c3C)c2cc1OC,enzyme activity,inhibitor,,1 µM,inhibition,-3%
O=c1nc(-c2ccccn2)sc2ccccc12,cell-free assay,,competition with immobilised ligand,1 µM,remaining binding,100%
CCN(CC)CCNC(=O)c1c(C)[nH]c(/C=C2\C(=O)Nc3ccc(F)cc32)c1C,cell-free assay,,,10 µM,inhibition,-1%
O=C1Nc2ccc(Cl)cc2C1=Cc1cc(Cl)c(O)c(Cl)c1,cell-free assay,,,0.5 µM,remaining signal,94.8%
Cc1ccc(Nc2nccc(N(C)c3ccc4c(C)n(C)nc4c3)n2)cc1S(N)(=O)=O,cell-free assay,,,10 µM,inhibition,-4%
COc1cc(-c2cn(C3CCc4ccccc4N(CC(F)(F)F)C3=O)nn2)ccc1-n1ccc(C)n1 (stereo not shown),cell-free assay,,competition with immobilised ligand,1 µM,remaining binding,96%
CCCOc1ccc(OC)c(F)c1C(=O)c1ccc(C(=O)N[C@@H]2CNC[C@H]2NC(=O)c2ccc3[nH]ncc3c2)cc1,enzyme activity,inhibitor,,10 µM,remaining activity,64%
N#CCCc1ccc2c(c1)-c1[nH]c3ccc([N+](=O)[O-])cc3c1CC(=O)N2,cell-free assay,,,0.5 µM,remaining signal,107%
O=C1CCc2cc(Nc3cc(OC4CCOCC4)c([N+](=O)[O-])cc3Cl)ccc2N1,cell-free assay,,competition with immobilised ligand,1 µM,remaining binding,100%
O=C1NC(=O)c2cc(Nc3ccc(F)cc3)c(Nc3ccc(F)cc3)cc21,cell-free assay,,,0.5 µM,remaining signal,100%
CCc1ccccc1C(=O)Nc1n[nH]c2c(C)c(F)c(C3C(C#N)=C(C)N(C)C(C)=C3C#N)cc12,cell-free assay,,competition with immobilised ligand,1 µM,remaining binding,100%
COc1cccc2c(NCc3ccccc3)nc(-n3c(N)nc4ccccc43)nc12,target engagement in cells,inhibitor,chemoproteomics,20 mM,inhibition,-13.2%
CO[C@H]1CC[C@H](CNc2ccc(S(=O)(=O)NC(=O)c3ccc(N4CCN(CC5=C(c6ccc(Cl)cc6)CC(C)(C)CC5)CC4)cc3Oc3cnc4[nH]ccc4c3)cc2[N+](=O)[O-])CC1,cell-free assay,,competition with immobilised ligand,1 µM,remaining binding,92%
Cc1sc(C(=O)NC2COC2)cc1-n1cc(NC(=O)Nc2c(F)cccc2Cl)cn1,enzyme activity,inhibitor,,10 µM,remaining activity,96.9%
CCN(CC)CCNC(=O)c1c(C)[nH]c(/C=C2\C(=O)Nc3ccc(F)cc32)c1C,enzyme activity,inhibitor,,1 µM,remaining activity,138%
CNC(=O)c1cc(Oc2ccc(NC(=O)Nc3ccc(Cl)c(C(F)(F)F)c3)cc2)ccn1,cell-free assay,,,0.3 µM,inhibition,-10%
CNCc1ccccc1-c1csc([C@@H](C)Nc2nc(C)nc3cc(OC)c(OC)cc23)c1,cell-free assay,,competition with immobilised ligand,1 µM,remaining binding,100%
CCCCNc1ncc2c(-c3ccc(F)cc3)nn(C[C@H]3CC[C@H](N)CC3)c2n1,target engagement in cells,inhibitor,chemoproteomics,20 mM,inhibition,-12.3%
